Experimental data of several laboratories.
Each line is one published result; the experiments were not run side by side.
Target: NUAK family SNF1-like kinase 1 (NUAK1, Homo sapiens, UniProt O60285)

SMILES | effect on | action | technique | concentration | endpoint | value
FC(F)c1nc2ccccc2n1-c1nc(N2CCOCC2)nc(N2CCOCC2)n1 | enzyme activity | inhibitor |  | 10 µM | remaining activity | 90%
Cc1nn(CC(F)(F)F)cc1Nc1nccc(NCc2ccc(S(N)(=O)=O)cc2)n1 | enzyme activity | inhibitor | radiometric | 1 µM | remaining activity | 94%
CCN(CC)CCNC(=O)c1c(C)[nH]c(/C=C2\C(=O)Nc3ccc(F)cc32)c1C | cell-free assay |  |  | 0.5 µM | remaining signal | 2.75%
O=C(Nc1cnn(-c2csc(C(=O)NC3COC3)c2)c1)Nc1c(F)cccc1Cl | enzyme activity | inhibitor |  | 5 µM | remaining activity | 95.2%
C#Cc1cccc(Nc2ncnc3cc(OCCOC)c(OCCOC)cc23)c1 | cell-free assay |  |  | 0.5 µM | remaining signal | 98%
COc1cc(-c2cn(C3CCc4c(F)cccc4N(CC(F)(F)F)C3=O)nn2)ccc1-n1cnc(C)c1 (stereo not drawn) | cell-free assay |  | competition with immobilised ligand | 1 µM | remaining binding | 100%
COc1cc2c(Nc3ccc(Br)cc3F)ncnc2cc1OCC1CCN(C)CC1 | cell-free assay |  |  | 0.5 µM | remaining signal | 92.7%
Cc1ccc(Nc2nccc(N(C)c3ccc4c(C)n(C)nc4c3)n2)cc1S(N)(=O)=O | enzyme activity | inhibitor |  | 10 µM | inhibition | 76%
O=C(NCCCNc1ccnc(Nc2cccc(NC(=O)N3CCCC3)c2)n1)C1CCC1 | enzyme activity | inhibitor | radiometric | 1 µM | remaining activity | 87%
CC(=O)Nc1c(C(C)=O)c(=O)n(C)c2nc(-c3ccc(Cl)cc3Cl)c(-c3ccc(Cl)cc3)cc12 | cell-free assay |  | competition with immobilised ligand | 1 µM | remaining binding | 100%
CN(C)C1CCN(CC#Cc2nn(C3CCCC3)c3nc(NCc4ccccc4)ncc23)C1 (stereo not drawn) | enzyme activity | inhibitor | FRET | 1 µM | inhibition | 10%
COc1cc(/C=C/C(=O)CC(=O)/C=C/c2ccc(O)c(OC)c2)ccc1O | enzyme activity | inhibitor |  | 1 µM | activity vs control | 55%
c1ccc(N2CCN(Cc3nc4ccccc4[nH]3)CC2)nc1 | binding |  | competition with immobilised ligand | 1 µM | remaining binding | 89%
Cc1nn(CC(F)(F)F)cc1Nc1ncc(Br)c(NCc2ccc(S(N)(=O)=O)cc2)n1 | enzyme activity | inhibitor | radiometric | 1 µM | remaining activity | 58%
CN(C(=O)c1ccccc1)c1cc(N(C)c2ccc3c(c2)CCc2ccc(C(=O)NCCN4CCOCC4)cc2C3=O)ccc1F | cell-free assay |  | competition with immobilised ligand | 1 µM | remaining binding | 100%
C=CC(=O)Nc1cc(Nc2nccc(Nc3cc(Cl)c(F)cc3C(C)(C)O)n2)c(OC)cc1N1CC[C@@H](N(C)C)C1 | enzyme activity | inhibitor |  | 1 µM | inhibition | 17%
CN([C@@H]1CCc2c(CC(=O)O)c3ccccc3n2C1)S(=O)(=O)c1ccc(F)cc1 | cell-free assay |  | competition with immobilised ligand | 1 µM | remaining binding | 100%
Cc1nn(CC(F)(F)F)cc1Nc1ncc(Br)c(NCCc2cnc[nH]2)n1 | enzyme activity | inhibitor | radiometric | 1 µM | remaining activity | 13%
CN(C)C(=O)Cn1cc(-c2nc(C3(c4ccc(-c5cnc(N)nc5)cc4)CC3)no2)cn1 | cell-free assay |  | competition with immobilised ligand | 1 µM | remaining binding | 82%
c1cc(CN2CCOCC2)cc(Nc2ncc(C3CC3)c(NCCc3c[nH]cn3)n2)c1 | enzyme activity | inhibitor | radiometric | 1 µM | remaining activity | 6%
Cc1ccc(NC(=O)c2ccc(C)c(C(F)(F)F)c2)cc1C#Cc1nn(C2CCC(O)CC2)c2ncnc(N)c12 (stereo not drawn) | cell-free assay |  |  | 10 µM | remaining signal | 108%
Cc1nn(CC(F)(F)F)cc1Nc1ncc(C2CC2)c(NCCc2c[nH]cn2)n1 | enzyme activity | inhibitor | radiometric | 1 µM | remaining activity | 73%
CNC(=O)c1cc(Oc2ccc(NC(=O)Nc3ccc(Cl)c(C(F)(F)F)c3)cc2)ccn1 | enzyme activity | inhibitor |  | 0.3 µM | inhibition | -3%
c1cc(CN2CCOCC2)cc(Nc2nccc(NCCc3cnc[nH]3)n2)c1 | enzyme activity | inhibitor | radiometric | 1 µM | remaining activity | 14%
CNC(=O)Nc1ccc2c(c1)CC[C@@]21OC(=O)N(CC(=O)N(Cc2ccc(F)cc2)[C@@H](C)C(F)(F)F)C1=O | cell-free assay |  | competition with immobilised ligand | 1 µM | remaining binding | 94%
NS(=O)(=O)c1ccc(CNc2ccnc(Nc3cccc(NC(=O)N4CCCC4)c3)n2)cc1 | enzyme activity | inhibitor | radiometric | 1 µM | remaining activity | 78%
O=C1NC(c2ccccn2)Sc2ccccc21 (stereo not drawn) | cell-free assay |  | competition with immobilised ligand | 1 µM | remaining binding | 95%
